CXCR6 block: blocks human CXCR6 beta-arrestin recruitment | O00574 | CHO-K1 PathHunter CXCR6 beta-arrestin, luminescence | inhibition, % at 20 µM | actives 0.36% (n = 360,000) | AID 602244; in the data active = inhibition above about 34%, passing the limit was not always enough;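 note: antagonist mode with CXCL16 agonist at 10 nM final; 0% = 10 nM CXCL16 with DMSO and 100% = unstimulated wells without agonist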
Target sequence (O00574 whole entry, looked up): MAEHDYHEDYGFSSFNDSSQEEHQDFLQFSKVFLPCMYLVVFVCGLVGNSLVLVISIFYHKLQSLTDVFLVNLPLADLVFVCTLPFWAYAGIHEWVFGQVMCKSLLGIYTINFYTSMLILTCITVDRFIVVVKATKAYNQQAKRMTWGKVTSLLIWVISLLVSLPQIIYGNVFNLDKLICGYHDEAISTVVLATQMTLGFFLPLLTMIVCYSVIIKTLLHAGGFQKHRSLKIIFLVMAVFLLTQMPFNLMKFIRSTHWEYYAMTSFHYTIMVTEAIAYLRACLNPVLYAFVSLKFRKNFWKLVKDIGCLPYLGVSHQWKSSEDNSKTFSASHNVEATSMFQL
APJ antag: antagonists of human APJ apelin receptor. CHO-K1 APJ beta-arrestin complementation, luminescence. inhibition, % at 20 µM. actives 0.32% (n = 330,000). AID 2521;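 active = inhibition above about 40% at 20 µM, limit read from the data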;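 note: cells challenged with 10 nM apelin-13 agonist together with compound; plate controls were apelin-13 plus DMSO wells for no effect and DMSO wells lacking apelin-13 for full effect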
hiPSC survival: enhancers of human iPSC single-cell survival; actives 0.044% (n = 360,000); survival enhancement, % at 20 µM; hiPSC single-cell survival, ATPlite luminescence; 100% = ROCK inhibitor wells, 0% = DMSO; AID 602274; in the data active = survival enhancement above about 18%;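 note: cells exposed to compounds for 16 hours before the ATP read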
CCR6 antagonist: antagonists of human CCR6 receptor | P51684 | CHO-K1 CCR6 PathHunter beta-arrestin, luminescence, CCL20-stimulated | inhibition, % at 20 µM | actives 0.49% (n = 340,000);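 active = compounds whose inhibition of the agonist-driven luminescence signal at 20 µM reaches about 50%, limit read from the data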;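 note: cells stimulated with CCL20 at 14 nM final; plate controls were DMSO with CCL20 for no effect and DMSO without agonist for full effect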
APJ ag: APJ receptor agonism; CHO-K1 APJ PathHunter beta-arrestin, luminescence; 0% DMSO wells, 100% apelin; actives 0.11% (n = 330,000); activation, % at 20 µM; AID 2520; P35414;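 active = activation more than six SD over the plate average, tested at 20 µM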;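 note: 0% = DMSO alone and 100% = apelin-13 at 10 nM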
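Assay system: CHO-K1 APJ beta-arrestin complementation cell line / Compound: single test compound dose, 20 µM final, 1% DMSO / Times: overnight seeding, 90 min compound at 25 °C, 1 h detection / Technique: beta-gal luminescence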
EBI2 antag: blocks human EBI2 receptor beta-arrestin signaling; actives 0.81% (n = 360,000); EBI2 beta-arrestin recruitment, luminescence, 7a,25-OHC stimulated; P32249; inhibition, % at 5 µM; in the data active = inhibition above about 38%;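 note: enzyme fragment complementation signal reports receptor beta-arrestin coupling in cells; 0% = agonist plus DMSO wells and 100% = wells without agonist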
APJ antag conf: confirmation of human APJ apelin receptor antagonists; shares compounds with APJ antag; APJ beta-arrestin recruitment, luminescence, antagonist mode; inhibition, % at 20 µM; actives 66% (n = 950); AID 2766; in the data active = inhibition above about 50%
* = called active by the depositor; nt = no result shown. This is a sample that favours compounds with a hit; in the whole collection about 1.5% have one here.

SMILES	CXCR6 block	APJ antag	hiPSC survival	CCR6 antagonist	APJ ag	EBI2 antag	APJ antag conf
CCN(CC)C(=O)c1nc[nH]c1C(=O)N1CCc2ccccc2C1	0.6	14.0	-0.2	-2.0	-0.2	-15.1	nt
CC(=O)NC(c1cccc(F)c1)c1nc(-c2cccs2)cs1 (stereo not drawn)	0.5	nt	-2.5	nt	nt	-3.8	nt
CCCN(CCC)C(=S)NC(=O)c1ccc(-c2ccccc2)cc1	23.4	45.4*	-3.0	37.1	-7.7	20.8	6.8
Cc1ccc(NS(=O)(=O)c2ccc3c(c2)CC(=O)N3)cc1F	-2.9	-9.2	-1.8	-0.1	-0.8	-11.2	nt
Cc1cc(NC(=O)c2ccc(F)cc2F)n(-c2nc3ccccc3[nH]2)n1	-13.3	42.8*	-1.7	-2.1	-4.7	0.4	9.2
CCOC(=O)[C@H]1[C@H]2COc3cc(OC)ccc3[C@@H]2N2C(=O)[C@@H](CO)NC(=O)[C@@]12C	nt	50.8*	nt	nt	-8.5	nt	88.2*
COc1ccc2c(c1)[C@H]1[C@H](CO2)[C@H](c2ccccc2)[C@]2(C)C(=O)N[C@@H](C)C(=O)N12	nt	42.2*	nt	nt	-8.9	nt	46.6
Cc1ccc(Cn2c(SCC(=O)N3CC(=O)Nc4ccccc43)nc3ccccc3c2=O)cc1	7.9	-6.0	3.6	-3.8	0.7	12.8	nt
Clc1ccc(NCc2nnc3n2CCCCC3)cc1	-6.3	57.7*	0.2	5.5	0.4	25.8	38.3
CC(=O)c1ccc(N2CCN(C(=S)NCc3ccco3)CC2)cc1	2.3	44.8*	1.1	-3.4	-2.6	-4.6	2.9
COc1ccc(N=C2C(=O)Nc3ccc(C)c(Br)c32)cc1	82.2*	89.4*	-0.4	105.4*	-18.6	32.4	158.6*
COc1ccc(/C=N\Nc2ccc([N+](=O)[O-])cc2)c(C(=O)O)c1OC	15.0	46.6*	2.6	23.7	-4.8	-4.3	59.9*
O=C(/C=C/c1cccc(Cl)c1)Nc1ncccn1	-4.5	16.5	-0.7	-1.7	-2.5	-4.5	nt
CCCCn1c(Nc2ccccc2)nc2ccccc21	-4.2	12.7	2.0	1.6	-0.3	-8.7	nt
Cn1c(O)c(N=Nc2nc(-c3ccccc3)cs2)c2ccccc21	33.8	50.0*	2.9	60.7*	-7.0	25.7	61.6*
COc1ccc(C(=O)Nc2ccc(N3CCN(Cc4ccccc4)CC3)cc2)cc1	-7.3	8.3	-0.6	-9.0	-1.5	-7.5	nt
CC(/C=N/n1c(C2CCCCC2)n[nH]c1=S)=C\c1ccccc1	11.9	46.7*	-3.6	33.3	-5.3	1.7	78.4*
CSc1ccc(/C=N/N2CCN(Cc3ccc(Cl)cc3)CC2)cc1	-9.1	6.4	-0.1	3.2	-0.5	4.5	nt
CN(C)c1ccc2nc3c(=O)[nH]c(=O)nc-3n(CC(O)C(O)C(O)CO)c2c1 (stereo not drawn)	28.4	69.8*	-0.3	33.3	-9.2	4.7	69.7*
Cc1oc2ccc(O)cc2c1C(=O)c1ccc([N+](=O)[O-])cc1	-26.0	-48.5	0.8	1.6	10.2	-16.5	nt
CCN1C[C@@H]2[C@@H]3C(=O)N(C)C(=O)[C@@H]3[C@](Cc3ccccc3)(C(=O)OC)N2C1=NC1CCCCC1	6.6	nt	1.8	12.8	nt	2.6	nt
Cc1ncc(CO)c(/C=N/Nc2ccc(C(F)(F)F)cn2)c1O	48.2*	62.7*	4.9	69.4*	-12.4	11.3	89.3*
CC(C)(C)OC(=O)C[C@@H]1C/C=C\C[C@H](CC(=O)N(CCO)Cc2ccccc2)C(=O)NC[C@@H](c2ccccc2)OC1=O	56.1*	54.2*	8.7	56.0*	-8.6	23.2	100.2*
CC(C)(C)NC(=O)N1CCN(c2ncccc2C(F)(F)F)CC1	-4.2	11.2	-0.5	11.4	1.1	-13.8	nt
CCCC(=O)NC(c1ccco1)c1cc([N+](=O)[O-])c2cccnc2c1O (stereo not drawn)	24.1	38.5	7.9	20.2	-2.8	-18.3	nt
CC(=O)N1CCN(c2nnc(-c3ccccc3)c3ccccc23)CC1	4.1	-4.2	0.1	3.3	-1.0	-10.0	nt
Cc1oc(C(C)(C)C)cc1C(=O)N1CCN(c2ncccc2C(F)(F)F)CC1	7.4	0.6	-0.7	0.4	2.6	13.9	nt
COc1ccc(NC(=O)CSc2nnc(-c3ccccn3)n2-c2ccccc2)cc1OC	-1.7	40.7*	-1.4	-13.6	-0.1	-4.9	-16.2
